From PubChem
Ecoli rRNA inh – reduced GFP signal of wild-type E. coli, primary screen, bacterial rRNA inhibitor project, GFP/RFP fluorescence, OD600, single point | E. coli WT GFP vs humanized-ribosome RFP mutants, 24 h; hits give low values; DMSO median 0, no signal -100 | GFP signal change (wild-type ribosome), % (test concentration not listed) | actives 1.6% (n = 350,000) | AID 720706, 2013;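 active = significant combined selectivity score with lowered wild-type GFP, culture density cut under 30%, mutant RFP and density less affected; inactive = any of these conditions unmet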
E-sel inducer – E-selectin induction in HUVECs, primary screen, imaging, HUVEC, immunofluorescence imaging, single point | P16581 | normalized: neutral wells 0, TNF-alpha wells 100 | activation, % at 7.58 µM | actives 0.37% (n = 260,000) | AID 686992, 2013;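 active = mean E-selectin-positive cell signal at least 10% of the positive control, reached in at least 60% of replicates, without over 20% cell loss; inconclusive = no rule given, readout overlaps actives, possibly toxicity-flagged; inactive = the rest, including those meeting only one limit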
Target sequence (P16581 whole entry, looked up): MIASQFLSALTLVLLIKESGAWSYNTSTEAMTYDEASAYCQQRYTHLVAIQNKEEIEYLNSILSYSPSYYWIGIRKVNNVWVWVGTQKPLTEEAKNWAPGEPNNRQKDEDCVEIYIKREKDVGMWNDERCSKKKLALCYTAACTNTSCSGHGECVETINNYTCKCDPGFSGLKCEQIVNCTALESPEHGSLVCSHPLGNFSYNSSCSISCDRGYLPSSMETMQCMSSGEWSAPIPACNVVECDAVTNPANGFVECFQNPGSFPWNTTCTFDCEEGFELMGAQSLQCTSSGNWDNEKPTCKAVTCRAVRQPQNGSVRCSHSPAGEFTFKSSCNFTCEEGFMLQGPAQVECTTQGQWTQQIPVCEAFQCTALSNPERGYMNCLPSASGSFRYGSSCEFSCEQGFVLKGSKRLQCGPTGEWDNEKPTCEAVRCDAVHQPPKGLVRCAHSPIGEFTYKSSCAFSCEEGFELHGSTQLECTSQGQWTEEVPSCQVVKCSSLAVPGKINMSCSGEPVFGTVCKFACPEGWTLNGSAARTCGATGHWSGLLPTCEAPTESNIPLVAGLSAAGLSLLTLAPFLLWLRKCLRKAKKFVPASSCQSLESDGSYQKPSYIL
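Test system – human umbilical vein endothelial cells (HUVEC), E-selectin induction · Input – 3,000 HUVEC seeded per well · Buffer or medium – EGM-2, gelatin · Compound dosing – single-point compound dose · Detection – immunofluorescence imaging · Measure – percent E-selectin-positive cells · Controls – TNF-alpha high, DMSO low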
LGR2 antag – inhibitors of bursicon-induced LGR2 CRE-luciferase signal, primary screen, cell-based, HEK293, CRE-luciferase reporter, bursicon stimulation | inhibition, % at 9.99 µM | AID 720647, 2013 | Drosophila bursicon receptor LGR2 (rickets) | bursicon-stimulated, 4 h | actives 0.35% (n = 380,000);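 active = drop in luminescence signal, shown as inhibition above about 50% in the replicate tests, limit read from the data, passing the limit was not always enough; inconclusive = probably only some replicates passing the limit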;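 note: agonist challenge used bursicon conditioned medium at about half maximal strength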
EWS-Fli inh – EWS/Fli-driven NR0B1 reporter inhibitors, primary screen, A673 cells, NR0B1 luciferase, luminescence, MLPCN library; viability-normalised; actives 0.67% (n = 350,000); inhibition, % at 12.6 µM;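 active = mean inhibition of at least 50% after viability correction, with every replicate also passing that limit; inconclusive = mean reaches 50% but only one of two replicates passes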;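 note: firefly luciferase signal divided by Alamar Blue viability fluorescence both relative to DMSO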
* marks the source's active call; other numbers are inactive results. A selection: hits, their analogues and other compounds. The true share with any hit is near 2.4%.

`COc1ccc(NC(=O)Nc2ccc3c(c2)CC(=O)N([C@@H](C)CO)C[C@H](C)[C@H](CN(C)S(=O)(=O)c2ccc(C)cc2)O3)cc1` gave Ecoli rRNA inh -1.
For CCC(CC)NC(=O)Nc1ccc(F)c(Cl)c1 the results were Ecoli rRNA inh -3, E-sel inducer 27*, LGR2 antag -10 and EWS-Fli inh -5.
For CCC(=O)Nc1ccc2c(c1)OC[C@H](C)N(C(=O)Cc1cccnc1)C[C@H](C)[C@@H](OC)CN(C)C2=O the results were Ecoli rRNA inh 4.
For COC(=O)c1c(C)nc(C)c(C(=O)OC)c1-c1ccsc1 the results were Ecoli rRNA inh -40*, LGR2 antag -3 and EWS-Fli inh 11.
`C=Cn1cc[n+](CC(=O)c2cc(C(C)(C)C)c(O)c(C(C)(C)C)c2)c1` gave Ecoli rRNA inh -19*, LGR2 antag 2 and EWS-Fli inh 11.
For O=C(O)c1ccc(N/N=C/c2ccc(-c3cccc(Cl)c3)o2)cc1 the results were Ecoli rRNA inh -39*, E-sel inducer 0, LGR2 antag -58 and EWS-Fli inh -91.
For C[C@@H]1CN([C@@H](C)CO)C(=O)c2cc(NS(=O)(=O)c3cn(C)cn3)ccc2O[C@H]1CN(C)C(=O)Nc1ccc(F)cc1 the results were Ecoli rRNA inh 0, E-sel inducer 87*, LGR2 antag 18 and EWS-Fli inh -7.
Screening COc1ccc2c3c(n(C)c2c1)[C@@H](CO)N(Cc1nccs1)CC31CCN(C(=O)CC2CC2)CC1 returned Ecoli rRNA inh -1.
Screening O=C1C(=Cc2ccc(Cl)cc2)Cc2ccccc21 returned E-sel inducer 0, LGR2 antag -54 and EWS-Fli inh -61.
For C[C@@H]1CN([C@@H](C)CO)C(=O)c2cc(NS(C)(=O)=O)ccc2O[C@@H](C)CCCCO[C@H]1CN(C)Cc1ccc(C(=O)O)cc1 the results were Ecoli rRNA inh 3, E-sel inducer 0, LGR2 antag -2 and EWS-Fli inh -4.
For C[C@H](O)[C@@H]1CN2CCc3c([nH]c4c(-c5ccccc5)cccc34)[C@@H]2C[C@@H]1N(C)C(=S)NCCc1ccccc1 the results were Ecoli rRNA inh -30*, E-sel inducer 0, LGR2 antag -14 and EWS-Fli inh -7.
`CCC(=O)N1[C@@H](CO)[C@@H]2c3ccccc3N(C(=O)CC(F)(F)F)C[C@@H]21` gave Ecoli rRNA inh 6, E-sel inducer 0, LGR2 antag -37 and EWS-Fli inh 8.
Screening Cc1ccc(S(=O)(=O)N2[C@@H](c3ccc(Br)cc3)C(C(=O)O)=CC[C@H]2c2ccc(C(C)C)cc2)cc1 returned Ecoli rRNA inh -23*, E-sel inducer 0, LGR2 antag -4 and EWS-Fli inh -1.
For C[C@@H]1CN([C@H](C)CO)C(=O)c2cc(C#Cc3cccnc3)cnc2O[C@H]1CN(C)Cc1ccc(F)cc1 the results were Ecoli rRNA inh 2, E-sel inducer 0, LGR2 antag 9 and EWS-Fli inh 4.
`O=C(Nc1nccs1)C(F)(F)C(F)(F)C(F)(F)C(=O)Nc1nccs1` gave Ecoli rRNA inh -27*, E-sel inducer 0, LGR2 antag -4 and EWS-Fli inh 6.
C[C@H](CO)N1C[C@H](C)[C@H](CN(C)S(=O)(=O)c2ccccc2)Oc2ccc(NC(=O)Nc3ccc(F)cc3)cc2CC1=O was read as Ecoli rRNA inh -2, E-sel inducer 41*, LGR2 antag 3 and EWS-Fli inh 6.
O=C(Nc1cccc(S(=O)(=O)N2CCCCC2)c1)c1cc2ccccc2o1 was read as Ecoli rRNA inh -24*, E-sel inducer 0, LGR2 antag 0 and EWS-Fli inh -3.
CN(C)CCCNC(=O)C[C@@H]1CC[C@@H]2[C@H](COc3ccc(NC(=O)c4ccc5c(c4)OCO5)cc3C(=O)N2C)O1 was read as Ecoli rRNA inh 2, E-sel inducer 0, LGR2 antag 8 and EWS-Fli inh -21.
Screening CC(C)C[C@H]1CN([C@@H](Cc2ccc(O)cc2)CN2CCC[C@H]2CN2C(=O)C(=O)NC[C@@H]2Cc2ccc(O)cc2)C(=O)C(=O)N1CCc1ccccc1 returned Ecoli rRNA inh -28*, LGR2 antag -3 and EWS-Fli inh 9.
For COc1cccc(-c2ccc3c(c2)[C@@H]2[C@@H](CCN2C(=O)C2CCCCC2)[C@H](CO)N3)c1 the results were Ecoli rRNA inh -9, E-sel inducer 0, LGR2 antag -26 and EWS-Fli inh -6.
Screening Cc1nonc1C(=O)N/N=C/c1ccncc1 returned Ecoli rRNA inh 5, E-sel inducer 1, LGR2 antag -4 and EWS-Fli inh -1.
For Cc1cc(C(=O)NCC(=O)OCC(=O)Nc2ccc(OC(F)F)cc2)ccc1[N+](=O)[O-] the results were Ecoli rRNA inh -22*, E-sel inducer 0, LGR2 antag 0 and EWS-Fli inh 12.
For COc1ccccc1N(C(=O)c1snc(C(N)=O)c1N)C(C(=O)NCc1ccccc1)c1ccc(C)o1 (stereo unspecified) the results were Ecoli rRNA inh 3, E-sel inducer 33*, LGR2 antag 13 and EWS-Fli inh 14.
Screening COc1cc(OC)cc(-c2nnc(SCc3ccc(C(=O)O)cc3)o2)c1 returned Ecoli rRNA inh -31, E-sel inducer 0, LGR2 antag -3 and EWS-Fli inh 17.
`Cc1ccc(S(=O)(=O)N[C@@H]2CC[C@H](CC(=O)NCCc3ccncc3)O[C@@H]2CO)cc1` gave Ecoli rRNA inh 5, E-sel inducer -1, LGR2 antag 16 and EWS-Fli inh -4.
For COc1cc(NC(=S)NCc2ccc(S(N)(=O)=O)cc2)c(OC)cc1Cl the results were Ecoli rRNA inh 1, LGR2 antag -5 and EWS-Fli inh 65*.
Screening C[C@@H]1CCCCO[C@H](CN(C)C(=O)Nc2ccc(C(F)(F)F)cc2)[C@@H](C)CN([C@@H](C)CO)C(=O)c2cc(NC(=O)Cc3ccccc3)ccc2O1 returned Ecoli rRNA inh 0, E-sel inducer 0, LGR2 antag 21 and EWS-Fli inh -19.
For S=C(Nc1ccc(N2CCOCC2)cc1)Nc1ccc2snnc2c1 the results were Ecoli rRNA inh -20*, LGR2 antag -26 and EWS-Fli inh -9.
Screening COc1ccc(NC(=O)NC2(C(=O)N3CCOCC3)CCCCC2)cc1 returned Ecoli rRNA inh 1, E-sel inducer 39*, LGR2 antag 6 and EWS-Fli inh -12.
`O=C(NC(=S)NCCc1ccccc1)c1ccccc1F` gave Ecoli rRNA inh -31*, LGR2 antag -47 and EWS-Fli inh -20.
For COCCNC(=O)C[C@H]1C[C@H]2c3cc(NC(=O)C4CCC4)ccc3O[C@H]2[C@@H](CO)O1 the results were Ecoli rRNA inh 0, E-sel inducer 1, LGR2 antag 3 and EWS-Fli inh -2.
Screening Cc1cc2ncn(-c3ncccc3[N+](=O)[O-])c2cc1C returned Ecoli rRNA inh -4, LGR2 antag -14 and EWS-Fli inh 58*.
For COc1ccc(C(=O)Nc2ccc(Nc3ccccc3)cc2)cc1OC the results were Ecoli rRNA inh 2 and EWS-Fli inh -17.
Screening CN(C)c1ccc2c(c1)[C@@H]1C[C@H](CC(=O)NCc3ccc(Oc4ccccc4)cc3)O[C@@H](CO)[C@@H]1O2 returned Ecoli rRNA inh -7 and EWS-Fli inh 38.
